Source: ChEMBL document CHEMBL4145604, “Jizanpeptins, Cyanobacterial Protease Inhibitors from a Symploca sp. Cyanobacterium Collected in the Red Sea” (J Nat Prod, 2018)
Calls of active or inactive are those of the source. The calls are words filed in the database; no cut-off is given here. *1 amine or outer side, *2 acyl side, *3 side chain or, on linkers, in order; H or OH if unused. Where a SMILES comes first, the peptide text is derived from it. Bridges are numbered along the chain shown (N, C = ends). [ ]: non-standard residue; d: D form. The star is where a group is joined. Ahp(3S,6R)alloIle = CC[C@@H](C)[C@@H](C(=O)[*:2])N1C(=O)[C@@H](N[*:1])CC[C@H]1O; Propanoyl(2R-OMe,3-OSO3H) = CO[C@H](COS(=O)(=O)O)C(=O)*; NMeTyr(3-Br,OMe) = CN[C@@H](Cc1ccc(OC)c(Br)c1)C(=O)O; Cit = NC(=O)NCCC[C@H](N)C(=O)O; Butyryl = CCCC(=O)*

How the values were obtained:
[1] = molecular target: Trypsin (Homo sapiens, UniProt P07477+P07478+P35030); assay: Inhibition of trypsin (unknown origin) assessed as reduction in conversion of N-benzoyl-L-arginine ethyl ester hydrochloride to N-benzoyl-L-arginine incubated for 5 mins measured for 30 secs by spectrophotometric method; type: protein assay
[2] = (§1) Inhibition of chymotrypsin (unknown origin) assessed as reduction in conversion of N-benzoyl-L-tyrosine ethyl ester to N-benzoyl-L-tyrosine incubated for 3 mins measured for 30 secs by spectrophotometric method; design: species or system Homo sapiens
[3] = species: Homo sapiens; assay: Selectivity ratio of IC50 for chymotrypsin (unknown origin) to IC50 for trypsin (unknown origin)
[4] = tested on: NCI-H460; assay: Antiproliferative activity against human NCI-H460 cells up to 3 uM after 72 hrs by MTT assay; type: functional, cell-based
Procedure, shortened: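 NCI-H460 cells exposed for 72 h to 30 nM–3 μM compound from DMSO stocks, final DMSO 0.1%; apratoxin A (30 nM) positive control; MTT viability end-point, vehicle-treated cells set as 100%.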

[5] = tested on: HeLa; assay: Antiproliferative activity against human HeLa cells up to 3 uM after 72 hrs by MTT assay; type: functional, cell-based
[6] = species: Homo sapiens; assay: as §1

## CC[C@@H](C)[C@H]1C(=O)N(C)[C@@H](Cc2ccc(OC)c(Br)c2)C(=O)N[C@@H]([C@@H](C)CC)C(=O)O[C@H](C)[C@H](NC(=O)[C@@H](NC(=O)[C@@H](COS(=O)(=O)O)OC)C(C)C)C(=O)N[C@@H](CCCCN)C(=O)N[C@H]2CC[C@@H](O)N1C2=O
[1]
  IC50: 72 nM
[2]
  IC50: 1400 nM
[3]
  Ratio IC50: 19
[4]
  Activity: inactive
[5]
  Activity: inactive

## CC[C@@H](C)[C@H]1C(=O)N(C)[C@@H](Cc2ccc(OC)c(Br)c2)C(=O)N[C@@H]([C@@H](C)CC)C(=O)O[C@H](C)[C@H](NC(=O)[C@H](NC(=O)[C@@H](COS(=O)(=O)O)OC)C(C)C)C(=O)N[C@@H](CCCCN)C(=O)N[C@H]2CC[C@@H](O)N1C2=O
[1]
  IC50: 190 nM
[2]
  IC50: > 10000 nM
[3]
  Ratio IC50: 10 to 66
[4]
  Activity: inactive
[5]
  Activity: inactive

## CC[C@@H](C)[C@H]1C(=O)N(C)[C@@H](Cc2ccc(OC)c(Br)c2)C(=O)N[C@@H]([C@@H](C)CC)C(=O)O[C@H](C)[C@H](NC(=O)[C@@H](NC(=O)[C@@H](COS(=O)(=O)O)OC)[C@@H](C)CC)C(=O)N[C@@H](CCCCN)C(=O)N[C@H]2CC[C@@H](O)N1C2=O ({Propanoyl(2R-OMe,3-OSO3H)}-ITK[Ahp(3S,6R)alloIle][NMeTyr(3-Br,OMe)]I; ester 2-C)
[1]
  IC50: 1000 nM
[2]
  IC50: > 10000 nM
[3]
  Ratio IC50: 10 to 66
[4]
  Activity: inactive
[5]
  Activity: inactive

## CC[C@@H](C)[C@H]1C(=O)N(C)[C@@H](Cc2ccc(OC)c(Br)c2)C(=O)N[C@@H]([C@@H](C)CC)C(=O)O[C@H](C)[C@H](NC(=O)[C@H](NC(=O)[C@H](O)COS(=O)(=O)O)C(C)C)C(=O)N[C@@H](CCCCN)C(=O)N[C@H]2CC[C@@H](O)N1C2=O
[1]
  IC50: 160 nM
[2]
  IC50: > 10000 nM
[3]
  Ratio IC50: 10 to 66
[4]
  Activity: inactive
[5]
  Activity: inactive

## CCCC(=O)N[C@H](CCC(N)=O)C(=O)N[C@@H]1C(=O)N[C@@H](CCCNC(N)=O)C(=O)N[C@H]2CC[C@@H](O)N(C2=O)[C@@H]([C@H](C)CC)C(=O)N(C)[C@@H](Cc2ccc(OC)c(Br)c2)C(=O)N[C@@H](C(C)C)C(=O)O[C@@H]1C (Butyryl-[dQ]T[Cit][Ahp(3S,6R)alloIle][NMeTyr(3-Br,OMe)]V; ester 2-C)
[1]
  inhibition: Active
[6]
  inhibition: Active
[4]
  Activity: Active

## CC[C@@H](C)[C@H]1C(=O)N(C)[C@@H](Cc2ccc(OC)c(Br)c2)C(=O)N[C@@H]([C@@H](C)CC)C(=O)O[C@H](C)[C@H](NC(=O)[C@H](NC(=O)[C@@H](COS(=O)(=O)O)OC)C(C)C)C(=O)N[C@@H](CCCNC(=N)N)C(=O)N[C@H]2CC[C@@H](O)N1C2=O
[1]
  IC50: 150 nM
[2]
  IC50: > 10000 nM
[3]
  Ratio IC50: 10 to 66
[4]
  Activity: inactive
[5]
  Activity: inactive
